# Measured values collected from several papers.
# Target: Activin receptor type-1B (ACVR1B, Homo sapiens, UniProt P36896)
# Sequence (P36896 24-505, as in one of the studies): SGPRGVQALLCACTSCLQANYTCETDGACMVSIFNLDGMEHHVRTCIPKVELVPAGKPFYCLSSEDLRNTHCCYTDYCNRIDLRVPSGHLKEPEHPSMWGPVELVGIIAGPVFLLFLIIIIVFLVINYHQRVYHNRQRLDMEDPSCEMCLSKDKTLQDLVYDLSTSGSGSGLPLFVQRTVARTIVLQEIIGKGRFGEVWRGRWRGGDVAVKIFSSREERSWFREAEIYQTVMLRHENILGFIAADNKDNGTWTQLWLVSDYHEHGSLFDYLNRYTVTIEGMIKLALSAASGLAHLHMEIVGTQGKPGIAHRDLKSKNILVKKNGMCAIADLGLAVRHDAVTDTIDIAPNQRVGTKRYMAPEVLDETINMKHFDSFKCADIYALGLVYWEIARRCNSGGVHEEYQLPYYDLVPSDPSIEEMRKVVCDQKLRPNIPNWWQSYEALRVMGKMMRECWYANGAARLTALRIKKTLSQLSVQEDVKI
Compound,effect on,mode,technique,tested at,endpoint,value
CC(C)(C)c1nc(-c2cccc(NS(=O)(=O)c3c(F)cccc3F)c2F)c(-c2ccnc(N)n2)s1,enzyme activity,inhibitor,radiometric,1 µM,remaining activity,22%
O=c1cc(-c2cccc3c2Sc2ccccc2S3)oc(N2CCOCC2)c1,enzyme activity,inhibitor,,0.5 µM,remaining activity,114%
COc1cc(-c2cc(-c3ccc(N4CCNCC4)cc3)cnc2C)cc(OC)c1OC,enzyme activity,inhibitor,,1 µM,inhibition,36%
CO[C@@H](C)c1c(Nc2ccc([C@H](N(C)C(=O)C3CCS(=O)(=O)CC3)C(F)(F)F)cc2)cnc2cc(Cl)nn12,cell-free assay,,competition with immobilised ligand,1 µM,remaining binding,72%
CS(=O)(=O)Nc1cccc(-c2csc(NC(=O)CSc3nc4nccnc4c(=O)n3CCc3ccccc3)n2)c1,enzyme activity,inhibitor,,10 µM,inhibition,2%
O=C(N1CCS(=O)(=O)CC1)N1C[C@H](c2ccc(OC(F)(F)F)cc2)C[C@H](c2nc(C3CC3)no2)C1,cell-free assay,,competition with immobilised ligand,1 µM,remaining binding,100%
CC(C)(O)[C@H]1CC[C@H](Nc2ccc3ncc(-c4cccc(C(F)(F)F)c4)n3n2)CC1,enzyme activity,inhibitor,,1 µM,remaining activity,100%
O=C1NC(=O)c2cc(Nc3ccc(F)cc3)c(Nc3ccc(F)cc3)cc21,cell-free assay,,,0.5 µM,remaining signal,94.2%
O=C(Nc1ccc(Oc2ccc(F)cc2)cc1)N1CCc2ncccc2[C@H]1c1ccc(F)cc1,cell-free assay,,competition with immobilised ligand,1 µM,remaining binding,94%
Cc1cc(NC(=O)c2cccc3cc(-c4cccc5[nH]nc(N)c45)ccc23)ccc1F,enzyme activity,inhibitor,,0.1 µM,activity vs control,103%
Cc1ccc(NC(=O)c2ccc(C)c(C(F)(F)F)c2)cc1C#Cc1nn(C2CCC(O)CC2)c2ncnc(N)c12 (stereo not shown),cell-free assay,,,10 µM,remaining signal,79%
COc1cc2ncnc(Nc3ccc(Oc4ccccc4)c(C)c3C)c2cc1OC,enzyme activity,inhibitor,,1 µM,inhibition,-3%
CSc1cccnc1N1CCN(Cc2nc3ccccc3[nH]2)CC1,cell-free assay,,competition with immobilised ligand,1 µM,remaining binding,100%
O=C(Nc1cnn(-c2csc(C(=O)NC3COC3)c2)c1)Nc1ccccc1Cl,enzyme activity,inhibitor,,5 µM,remaining activity,124%
Cc1ccc(Nc2nccc(N(C)c3ccc4c(C)n(C)nc4c3)n2)cc1S(N)(=O)=O,cell-free assay,inhibitor,,0.3 µM,inhibition,-22%
CN(C)C1CCN(CC#Cc2nn(C3CCCC3)c3nc(NCc4ccccc4)ncc23)C1 (stereo not shown),enzyme activity,inhibitor,FRET,10 µM,inhibition,-8%
CCOCCn1cc(C(=O)Nc2ccc(-n3nc(-c4cccnc4)cc3C(F)(F)F)cn2)ccc1=O,cell-free assay,,competition with immobilised ligand,1 µM,remaining binding,79%
CC1(C)NC(=O)c2[nH]c3c(Cl)c(Cl)ccc3c2C1C#N (stereo not shown),thermal stability,,DSF,10 µM,ΔTm,1.6 °C
CCCOc1ccc(OC)c(F)c1C(=O)c1ccc(C(=O)N[C@@H]2CNC[C@H]2NC(=O)c2ccc3[nH]ncc3c2)cc1,enzyme activity,inhibitor,,10 µM,remaining activity,91%
Cn1c2c(c3ccc(Cl)c(Cl)c31)C(C#N)C1(CCOCC1)NC2=O (stereo not shown),thermal stability,,DSF,10 µM,ΔTm,0.2 °C
C[C@H](c1ccc(F)cc1)N(Cc1cccc(C(=O)O)c1)C(=O)c1cnc2ccccc2c1,cell-free assay,,competition with immobilised ligand,1 µM,remaining binding,100%
N#CCCc1ccc2c(c1)-c1[nH]c3ccc([N+](=O)[O-])cc3c1CC(=O)N2,cell-free assay,,,0.5 µM,remaining signal,110%
Cn1c2c(Cl)c(Cl)ccc2c2cc[nH]c(=O)c21,thermal stability,,DSF,10 µM,ΔTm,3.1 °C
CN1CCN(c2cnc3c(C4CCN(C(=O)c5ccc(OC(F)(F)F)cc5N)CC4)ncnc3c2)CC1,cell-free assay,,competition with immobilised ligand,1 µM,remaining binding,79%
Cn1c2c(c3ccc(Cl)c(Cl)c31)C(C#N)C1(CCNCC1)NC2=O (racemic),thermal stability,,DSF,10 µM,ΔTm,-0.1 °C
Cn1cc(Cl)c2c(Oc3c(F)cc(Nc4cc(Cl)nc(N)n4)cc3F)ccnc21,cell-free assay,,competition with immobilised ligand,0.1 µM,remaining binding,98%
CNC(=O)c1cc(Oc2ccc(NC(=O)Nc3ccc(Cl)c(C(F)(F)F)c3)cc2)ccn1,cell-free assay,inhibitor,,10 µM,inhibition,17%
CN1CCC2(CC1)NC(=O)c1c(c3ccc(Cl)c(Cl)c3n1C)C2C#N (racemic),thermal stability,,DSF,10 µM,ΔTm,0.3 °C
